Test results: ChEMBL document CHEMBL4680165, “β-Lactams with antiproliferative and antiapoptotic activity in breast and chemoresistant colon cancer cells” (Eur J Med Chem, 2020)
Active and inactive are the calls of the source. The calls are words filed in the database; no cut-off is given here.

Columns and labels:
HT-29 [1] = assay: Potency index, ratio of CA-4 IC50 to test compound IC50 for human HT-29 cells; format: functional
HT-29 [2] = assay: Antiangiogenic activity in human HT29 cells assessed as reduction in IL-1beta secretion at 5 uM after 24 hrs by ELISA; format: functional, cell-based
Summary of the method: (§1)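 HT-29 cells at 5 x 10^4 per well, cultured 24 h and then exposed to 5 µM compound. Conditioned medium collected on ice and stored at -80 °C. Cytokines and angiogenic, vascular-injury and chemokine factors measured by multiplex panels with overnight supernatant incubation (Angiogenesis Panel 1 and Vascular Injury Panel 2 same day). Medium undiluted except 1:4 for Vascular Injury Panel 2. Secretion normalised to lysate protein by BCA.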

HT-29 [3] = assay: Antiangiogenic activity in human HT29 cells assessed as reduction in VEGF secretion at 5 uM after 24 hrs by ELISA; format: functional, cell-based; summary of the method: as §1
Bos taurus = organism: Bos taurus; assay: Inhibition of bovine brain tubulin polymerization at 10 uM measured at 30 sec interval for 30 mins in presence of GTP by turbidimetry-based spectrophotometric method
MCF7 = assay: Antiproliferative activity against human MCF7 cells assessed as reduction in cell viability after 72 hrs by alamar blue assay; format: functional, cell-based; settings: MCF7, 72 h
Summary of the method: (§2)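 Cells seeded at 5 x 10^3/well (MCF-7) or 1 x 10^4/well (HT-29, HEK-293T) and treated after 24 h with serial dilutions (0.001-100 µM) in 1% v/v ethanol vehicle. Alamar Blue 10% v/v added at 72 h, then 3-5 h at 37 °C in the dark; fluorescence ex 530/em 590 nm. Viability relative to vehicle; IC50 from dose-response curves; mean of three experiments in triplicate.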

HT-29 [4] = assay: Antiangiogenic activity in human HT-29 cells assessed as increase in IL-1RA secretion at 5 uM after 24 hrs by ELISA; format: functional, cell-based; summary of the method: as §1
[5] = Selectivity index, ratio of IC50 for human MCF7 cells to IC50 for human HT-29 cells assessed as reduction in cell viability after 72 hrs by alamar blue assay; format: functional
HT-29 [6] = assay: Antiproliferative activity against human HT-29 cells assessed as reduction in cell viability after 72 hrs by alamar blue assay; format: functional, cell-based; settings: HT-29, 72 h; summary of the method: as §2
HT-29 [7] = assay: Antiangiogenic activity in human HT29 cells assessed as reduction in IL-1alpha secretion at 5 uM after 24 hrs by ELISA; format: functional, cell-based; summary of the method: as §1

IC50 (MCF7): 5 nM
IC50 (HT-29 [6]): 7 nM
Structure (SMILES): COc1ccc([C@H]2[C@H](O)C(=O)N2c2cc(OC)c(OC)c(OC)c2)cc1C
Ratio IC50 (HT-29 [1]): 600
Activity (HT-29 [2]): inactive
Activity (HT-29 [3]): inactive
inhibition (Bos taurus): Active
Activity (HT-29 [4]): Active
Ratio IC50 [5]: 0.71
Activity (HT-29 [7]): inactive
